In brackets after ≈: the same amount, converted by molar mass. Activity calls are given as the source filed them.
Legend:
[1] = tested on: Candida albicans; assay: Antimicrobial activity against Candida albicans BR-A1 grown as planktonic cell after 48 hrs by XTT reduction assay; type: functional
In short: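 Planktonic broth microdilution followed CLSI M27-A2, with caspofungin dissolved in water. After 48 h, XTT-menadione was added to the wells and plates were kept 1 h at 35°C in the dark. Plates were then centrifuged and supernatant A490 was read. MIC was the lowest concentration giving a 50% decrease in metabolic activity versus drug-free control. Paradoxical growth was defined as ≥20% of control activity above the MIC.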

[2] = tested on: Candida orthopsilosis; assay: Antimicrobial activity against Candida orthopsilosis BR-A36 grown as biofilm after 48 hrs by XTT reduction assay; type: functional; settings: Lodderomyces orthopsilosis
In short: (§1)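 Isolates were grown on Sabouraud agar (30°C, 24 h), then overnight in RPMI 1640 with MOPS, pH 7.0, at 35°C with shaking. Cells were washed and set to ~1 × 10^7 cells/ml, attached 1.5 h at 37°C, and grown 24 h. Biofilms were then exposed to caspofungin in 10 twofold dilutions (2–1,024 μg/ml) for 48 h at 35°C with shaking. Read-out was XTT-menadione, 1 h, 35°C, dark, A490, cell-free blank subtracted. MIC was the 50% drop in activity versus drug-free control. Tested in duplicate.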

[3] = tested on: Candida parapsilosis; assay: Antimicrobial activity against Candida parapsilosis 22019 grown as biofilm after 48 hrs by XTT reduction assay; type: functional; settings: Lodderomyces parapsilosis, 22019, 48 h; in short: as §1
[4] = tested on: Candida parapsilosis; assay: Antimicrobial activity against Candida parapsilosis BR-A31 grown as biofilm assessed as concentration producing paradoxical growth after 48 hrs by XTT reduction assay; type: functional
In short: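 Clinical isolates were grown overnight (18 h, 35°C, 120 rpm) in RPMI 1640 with MOPS, pH 7.0, then washed and set to ~1 × 10^7 cells/ml. Cells attached for 1.5 h at 37°C, 75 rpm, then biofilms grew 24 h. Caspofungin was given as doubling dilutions of 2–1,024 μg/ml for 48 h at 35°C, 75 rpm. Read-out was XTT-menadione in PBS, 1 h at 35°C in the dark, A490, cell-free blank subtracted. MIC was a 50% drop in activity versus drug-free; PG was >50% of control above MIC. Run in duplicate.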

[5] = tested on: Candida orthopsilosis; assay: Antimicrobial activity against Candida orthopsilosis BR-A32 grown as biofilm assessed as concentration producing paradoxical growth after 48 hrs by XTT reduction assay; type: functional
In short: (§2)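 Sabouraud-grown cells were shaken overnight (18 h, 120 rpm, 35°C) in RPMI 1640 with MOPS at pH 7.0, then washed and set at ~1 × 10^7 cells/ml. Attachment lasted 1.5 h at 37°C, and growth ran 24 h before challenge. Caspofungin was added in RPMI at 2–1,024 μg/ml (10 doublings) for 48 h at 35°C with shaking. XTT-menadione was read at 490 nm after 1 h at 35°C in the dark, with blank wells subtracted. MIC was taken as 50% reduction versus drug-free wells, and PG as >50% of control above MIC. Assays were run in duplicate.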

[6] = tested on: Candida metapsilosis; assay: Antimicrobial activity against Candida metapsilosis BR-A44 grown as biofilm assessed as concentration producing paradoxical growth after 48 hrs by XTT reduction assay; type: functional; in short: as §2
[7] = tested on: Candida parapsilosis; assay: Effect on morphology in Candida parapsilosis grown as planktonic cells assessed as inhibition of hyphae and pseudohyphae at 16 ug/ml after 48 hrs; type: functional, organism-based
In short: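 Cells were taken from caspofungin-containing and drug-free wells of the planktonic broth microdilution test after 48 h. They were examined by light microscopy at ×400.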

CC[C@H](C)C[C@H](C)CCCCCCCCC(=O)N[C@H]1C[C@@H](O)[C@@H](NCCN)NC(=O)[C@@H]2[C@@H](O)CCN2C(=O)[C@H]([C@H](O)CCN)NC(=O)[C@H]([C@H](O)[C@@H](O)c2ccc(O)cc2)NC(=O)[C@@H]2C[C@@H](O)CN2C(=O)[C@H]([C@@H](C)O)NC1=O [CASPOFUNGIN]
MIC [1]: 0.5 µg/mL (≈ 0.457 µM) | MIC [2]: 2 µg/mL (≈ 1.83 µM) | MIC [3]: 2 µg/mL (≈ 1.83 µM) | Activity [4]: 32 µg/mL | Activity [5]: 32 µg/mL | Activity [6]: 16 µg/mL | Activity [7]: Active

Source: ChEMBL document CHEMBL1143425, “Paradoxical growth effect of caspofungin observed on biofilms and planktonic cells of five different Candida species” (2007)
